From ChEMBL document CHEMBL1145195 (J Med Chem, 2005)

What was measured:
[1] = target: Serine protease 1 (Homo sapiens, UniProt P07477); experiment: Binding affinity determined against human trypsin
[2] = target: T1, Coagulation factor X (Homo sapiens, UniProt P00742); experiment: Binding affinity against human Coagulation factor Xa
Target sequence in this assay (P00742 41-179 limits assumed): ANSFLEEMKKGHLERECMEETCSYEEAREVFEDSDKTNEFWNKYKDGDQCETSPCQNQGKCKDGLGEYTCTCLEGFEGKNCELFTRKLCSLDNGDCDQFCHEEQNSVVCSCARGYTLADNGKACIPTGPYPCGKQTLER
Target sequence in this assay (P00742 235-488 limits assumed): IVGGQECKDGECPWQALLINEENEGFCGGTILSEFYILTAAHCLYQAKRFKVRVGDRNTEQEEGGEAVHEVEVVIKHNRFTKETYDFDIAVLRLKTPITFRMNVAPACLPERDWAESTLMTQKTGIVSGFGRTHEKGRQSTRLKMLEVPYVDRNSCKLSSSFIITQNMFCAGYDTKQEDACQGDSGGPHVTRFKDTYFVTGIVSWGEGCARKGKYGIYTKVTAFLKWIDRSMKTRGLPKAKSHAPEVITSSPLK

[3] = target: Prothrombin (Homo sapiens, UniProt P00734); experiment: Binding affinity against human thrombin
[4] = tested on: Caco-2; experiment: Apparent cell permeability in Caco-2 cell line; format: functional, cell-based; conditions: Homo sapiens
[5] = Activated partial thromboplastin time was determined in human plasma; format: functional
Method in brief: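 Pooled human plasma obtained by centrifugation at 2000g for 10 min, kept on ice. Inhibitor taken from a 10 mM DMSO stock, diluted in plasma, held on ice. Five to seven concentrations, each in duplicate. Alexin aPTT reagent added after plasma warmed 1 min at 37 °C. Clotting time compared with control plasma; the concentration doubling aPTT is reported.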

[6] = target: Coagulation factor XI (Homo sapiens, UniProt P03951); experiment: Binding affinity determined against coagulation factor XI
Sequence of Coagulation factor XI (P03951 19-387 limits assumed): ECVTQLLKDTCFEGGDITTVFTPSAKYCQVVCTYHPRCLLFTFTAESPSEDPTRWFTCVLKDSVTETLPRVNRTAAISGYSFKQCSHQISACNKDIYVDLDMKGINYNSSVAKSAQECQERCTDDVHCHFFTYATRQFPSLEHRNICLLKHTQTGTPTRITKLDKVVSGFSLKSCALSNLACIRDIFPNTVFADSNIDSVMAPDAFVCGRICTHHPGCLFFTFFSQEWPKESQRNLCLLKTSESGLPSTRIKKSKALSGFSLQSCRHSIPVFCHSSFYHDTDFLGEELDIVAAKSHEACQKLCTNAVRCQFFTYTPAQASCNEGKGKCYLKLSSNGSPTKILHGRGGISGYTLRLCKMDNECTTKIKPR
Sequence of Coagulation factor XI (P03951 388-625 limits assumed): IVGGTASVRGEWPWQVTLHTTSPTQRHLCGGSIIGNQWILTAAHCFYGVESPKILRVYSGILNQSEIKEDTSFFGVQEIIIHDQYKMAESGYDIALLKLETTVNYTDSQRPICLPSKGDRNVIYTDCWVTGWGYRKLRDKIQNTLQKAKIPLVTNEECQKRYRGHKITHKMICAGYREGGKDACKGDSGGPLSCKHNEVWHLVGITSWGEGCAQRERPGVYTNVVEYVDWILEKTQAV
Method in brief: (§1)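 Absorbance at 405 nm followed for 30 min. Percent activity taken from rates against no-inhibitor controls, then converted to Ki using Km and substrate concentration. Run in duplicate alongside internal standards.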

[7] = Binding affinity of compound was determined against rabbit plasma protein; format: ADME, cell-free, Oryctolagus cuniculus
Method in brief: (§2)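 Human or rabbit plasma protein binding determined by equilibrium dialysis.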

[8] = tested on: Caco-2; experiment: Apparent permeability in Caco-2 (human carcinoma) cells
[9] = Binding affinity against human plasma protein was determined; format: ADME, cell-free; method in brief: as §2
[10] = Half life in dogs upon 0.4 mg/kg intravenous administration; format: ADME, organism-based, Canis lupus familiaris; set-up: dose 0.4 mg/kg, route intravenous; conditions: dog, in vivo
Method in brief: (§3)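 Dogs dosed with the compounds as TFA salts in an N-in-1 (cassette) format, 0.4 mg/kg intravenously and 0.2 mg/kg orally.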

[11] = target: Vitamin K-dependent protein C (Homo sapiens, UniProt P04070); experiment: Binding affinity determined against human activated protein C; method in brief: as §1
Sequence of Vitamin K-dependent protein C (P04070 43-197 limits assumed): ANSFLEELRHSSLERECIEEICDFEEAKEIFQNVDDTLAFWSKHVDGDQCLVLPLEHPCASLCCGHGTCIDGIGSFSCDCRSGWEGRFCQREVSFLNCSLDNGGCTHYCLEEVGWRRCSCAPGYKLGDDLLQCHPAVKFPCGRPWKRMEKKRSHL
Sequence of Vitamin K-dependent protein C (P04070 212-461 limits assumed): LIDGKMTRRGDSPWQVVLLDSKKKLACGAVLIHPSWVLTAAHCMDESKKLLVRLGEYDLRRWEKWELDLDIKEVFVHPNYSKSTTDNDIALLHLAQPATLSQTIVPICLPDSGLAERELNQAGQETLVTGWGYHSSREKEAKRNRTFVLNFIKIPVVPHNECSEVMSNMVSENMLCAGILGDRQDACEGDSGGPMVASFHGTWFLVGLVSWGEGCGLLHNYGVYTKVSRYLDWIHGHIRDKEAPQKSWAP

[12] = Steady state volume of distribution in dogs upon 0.4 mg/kg intravenous administration; format: ADME, organism-based, Canis lupus familiaris; set-up: dose 0.4 mg/kg, route intravenous; conditions: dog, in vivo, read-out: Vdss; method in brief: as §3
[13] = species: Oryctolagus cuniculus
[14] = Oral bioavailability of compound was determined in dogs upon 0.2 mg/kg administration; format: ADME, organism-based, Canis lupus familiaris; conditions: dog, in vivo; method in brief: as §3
[15] = target: Urokinase-type plasminogen activator (Homo sapiens, UniProt P00749); experiment: Binding affinity determined against human urokinase
[16] = target: Chymotrypsinogen B (Homo sapiens, UniProt P17538); experiment: Binding affinity determined against human Chymotrypsin; method in brief: as §1
Sequence of Chymotrypsinogen B (P17538 34-164 limits assumed, other chains not shown): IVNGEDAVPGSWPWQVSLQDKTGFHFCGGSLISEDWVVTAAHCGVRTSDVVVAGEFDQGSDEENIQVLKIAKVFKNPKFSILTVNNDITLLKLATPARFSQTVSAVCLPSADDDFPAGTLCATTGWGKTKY
Sequence of Chymotrypsinogen B (P17538 167-263 limits assumed, other chains not shown): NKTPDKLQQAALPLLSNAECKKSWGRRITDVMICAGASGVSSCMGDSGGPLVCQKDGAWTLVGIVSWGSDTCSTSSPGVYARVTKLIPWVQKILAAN

[17] = Binding affinity of compound was determined against human plasma protein; format: ADME, cell-free; method in brief: as §2
[18] = target: Coagulation factor IX (Homo sapiens, UniProt P00740); experiment: Binding affinity against human Coagulation factor IX
Sequence of Coagulation factor IX (P00740 47-191 limits assumed): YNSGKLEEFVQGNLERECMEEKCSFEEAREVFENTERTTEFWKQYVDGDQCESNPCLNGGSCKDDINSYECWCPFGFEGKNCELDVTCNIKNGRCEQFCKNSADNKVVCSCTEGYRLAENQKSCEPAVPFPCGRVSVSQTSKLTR
Sequence of Coagulation factor IX (P00740 227-461 limits assumed): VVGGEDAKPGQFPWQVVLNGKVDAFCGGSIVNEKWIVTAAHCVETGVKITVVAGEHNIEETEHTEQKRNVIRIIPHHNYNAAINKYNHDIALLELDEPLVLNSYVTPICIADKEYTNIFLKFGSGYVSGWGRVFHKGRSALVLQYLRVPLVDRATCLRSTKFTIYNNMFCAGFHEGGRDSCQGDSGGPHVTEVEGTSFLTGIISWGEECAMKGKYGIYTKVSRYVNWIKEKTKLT

[19] = Oral bioavailability in dogs at 0.2 mg/kg (n=2); format: ADME, organism-based, Canis lupus familiaris; conditions: dog, in vivo
Method in brief: (§4)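 Dog pharmacokinetics with compounds given as TFA salts in an N-in-1 (cassette) format, at 0.4 mg/kg intravenously and 0.2 mg/kg orally.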

[20] = target: T2, Coagulation factor VII (Homo sapiens, UniProt P08709); experiment: Binding affinity against human Coagulation factor VII
T2 sequence (P08709 whole entry): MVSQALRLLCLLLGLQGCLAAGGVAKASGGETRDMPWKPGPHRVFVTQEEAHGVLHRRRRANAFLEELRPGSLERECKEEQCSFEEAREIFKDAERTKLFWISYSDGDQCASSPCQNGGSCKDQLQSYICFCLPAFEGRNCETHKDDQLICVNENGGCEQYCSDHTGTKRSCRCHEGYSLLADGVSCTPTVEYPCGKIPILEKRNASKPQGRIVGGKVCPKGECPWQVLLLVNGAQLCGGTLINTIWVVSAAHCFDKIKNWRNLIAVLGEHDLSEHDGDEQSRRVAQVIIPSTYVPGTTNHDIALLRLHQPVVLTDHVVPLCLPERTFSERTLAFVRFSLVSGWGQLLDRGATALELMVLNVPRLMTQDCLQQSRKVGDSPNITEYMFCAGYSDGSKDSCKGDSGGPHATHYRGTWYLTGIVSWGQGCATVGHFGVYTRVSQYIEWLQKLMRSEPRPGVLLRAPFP

[21] = Steady state volume of distribution in dogs at 0.4 mg/kg intravenous administration; format: ADME, organism-based, Canis lupus familiaris; set-up: dose 0.4 mg/kg, route intravenous; conditions: dog, in vivo, read-out: Vdss; method in brief: as §4
[22] = Clearance in dogs at 0.4 mg/kg intravenous administration; format: ADME, organism-based, Canis lupus familiaris; set-up: dose 0.4 mg/kg, route intravenous; conditions: dog, in vivo; method in brief: as §4
[23] = target: T1, Coagulation factor X; experiment: Binding affinity against blood clotting factor X
Target sequence in this assay (P00742 whole entry, looked up): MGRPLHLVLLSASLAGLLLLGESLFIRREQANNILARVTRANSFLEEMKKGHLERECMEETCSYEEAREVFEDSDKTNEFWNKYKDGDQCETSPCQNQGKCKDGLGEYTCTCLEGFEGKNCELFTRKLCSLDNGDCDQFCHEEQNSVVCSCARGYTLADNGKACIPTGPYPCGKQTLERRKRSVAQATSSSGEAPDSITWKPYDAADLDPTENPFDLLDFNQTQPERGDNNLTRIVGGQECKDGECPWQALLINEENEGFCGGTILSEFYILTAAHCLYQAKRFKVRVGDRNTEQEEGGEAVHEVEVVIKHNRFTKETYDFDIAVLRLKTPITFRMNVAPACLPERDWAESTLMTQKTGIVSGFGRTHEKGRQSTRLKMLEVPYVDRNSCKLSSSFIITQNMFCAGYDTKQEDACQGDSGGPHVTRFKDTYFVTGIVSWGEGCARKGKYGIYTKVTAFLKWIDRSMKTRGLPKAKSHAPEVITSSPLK

[24] = Half life period in dogs at 0.4 mg/kg intravenous administration; format: ADME, organism-based, Canis lupus familiaris; set-up: dose 0.4 mg/kg, route intravenous; conditions: dog, in vivo; method in brief: as §4
[25] = Oral bioavailability of compound was determined in dogs upon administration of 0.2 mg/kg; format: ADME, organism-based, Canis lupus familiaris; conditions: dog, in vivo; method in brief: as §4

Sequence of Serine protease 1 (P07477 whole entry): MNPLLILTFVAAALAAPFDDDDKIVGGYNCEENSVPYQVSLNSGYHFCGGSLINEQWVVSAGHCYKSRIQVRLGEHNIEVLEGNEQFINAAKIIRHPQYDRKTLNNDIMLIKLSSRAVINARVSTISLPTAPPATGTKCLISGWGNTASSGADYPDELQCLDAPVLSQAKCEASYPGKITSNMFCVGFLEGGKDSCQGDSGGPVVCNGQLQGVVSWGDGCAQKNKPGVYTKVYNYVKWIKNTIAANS

Nc1noc2ccc(-n3nc(C(F)(F)F)cc3C(=O)Nc3ccc(-c4ccccc4S(N)(=O)=O)cc3F)cc12
Ki [1]: > 1600 nM | Ki [2]: 0.16 nM | Ki [3]: 2300 nM | Permeability [4]: < 0.1 ×10⁻⁶ cm/s

Cc1nccn1-c1ccc(NC(=O)c2cc(C(F)(F)F)nn2-c2ccc3onc(N)c3c2)c(C#N)c1
Ki [2]: 0.52 nM | Permeability [4]: < 0.1 ×10⁻⁶ cm/s

CC(C)c1nccn1-c1ccc(NC(=O)c2cc(C(F)(F)F)nn2-c2ccc3onc(N)c3c2)c(F)c1
Ki [2]: 1.6 nM

Nc1noc2ccc(-n3nc(C(F)(F)F)cc3C(=O)Nc3ccc(-c4ccncc4S(N)(=O)=O)cc3F)cc12
Ki [1]: > 4200 nM | Ki [2]: 0.1 nM | concentration doubling aPTT [5]: 15.5 µM | Ki [3]: 740 nM | Permeability [4]: 0.54 ×10⁻⁶ cm/s

CN(C)Cc1nccn1-c1ccc(NC(=O)c2cc(C(F)(F)F)nn2-c2ccc3onc(N)c3c2)c(F)c1.Cl [RAZAXABAN HYDROCHLORIDE]
Ki [6]: > 12000 nM | Binding [7]: 93.4% | Permeability [8]: 5.56 ×10⁻⁶ cm/s | Binding [9]: 90.5% | half-life [10]: 3.4 h | Ki [11]: 19700 nM | Vd [12]: 5.3 L/kg | ID50 [13]: 1.6 µmol/kg/h | bioavailability [14]: 84%

Cn1ccnc1-c1ccc(NC(=O)c2cc(C(F)(F)F)nn2-c2ccc3onc(N)c3c2)c(F)c1
Ki [1]: > 2500 nM | Ki [2]: 0.51 nM | concentration doubling aPTT [5]: 9.4 µM | Ki [3]: 34 nM | Permeability [4]: 4.69 ×10⁻⁶ cm/s

Nc1noc2ccc(-n3nc(C(F)(F)F)cc3C(=O)Nc3ccc(N4CCOCC4)cc3F)cc12
Ki [1]: > 5200 nM | Ki [2]: 6.3 nM | Ki [3]: 20000 nM

CS(=O)(=O)c1ccccc1-c1ccc(NC(=O)c2cc(C(F)(F)F)nn2-c2cccc(CN)c2)c(F)c1
Ki [15]: > 17000 nM | Ki [16]: > 17000 nM | ID50 [13]: 1.1 µmol/kg/h

Nc1noc2ccc(-n3nc(C(F)(F)F)cc3C(=O)Nc3ccc(C(=O)N4CCCC4)cc3F)cc12
Ki [1]: > 5200 nM | Ki [2]: 0.92 nM | concentration doubling aPTT [5]: 13.8 µM | Ki [3]: 8000 nM | Permeability [4]: 24.9 ×10⁻⁶ cm/s

Nc1noc2ccc(-n3nc(C(F)(F)F)cc3C(=O)Nc3ccc(-n4ccnc4CO)cc3F)cc12
Ki [2]: 1 nM | Ki [3]: 1700 nM | Permeability [4]: 0.1 ×10⁻⁶ cm/s

Cc1nccn1-c1ccc(NC(=O)c2cc(C(F)(F)F)nn2-c2ccc3onc(N)c3c2)c(F)c1
Ki [2]: 0.7 nM | concentration doubling aPTT [5]: 24.4 µM | Binding [17]: 98% | Permeability [4]: 7.41 ×10⁻⁶ cm/s

Cc1nccn1-c1ccc(NC(=O)c2cc(C(F)(F)F)nn2-c2ccc3onc(N)c3c2)cc1
Ki [2]: 0.6 nM | Ki [3]: 1100 nM | Permeability [4]: 0.82 ×10⁻⁶ cm/s

Nc1noc2ccc(-n3nc(C(F)(F)F)cc3C(=O)Nc3ccc(-n4ccnc4CN4CCCC4)cc3F)cc12
Ki [2]: 0.37 nM | Ki [3]: 600 nM | Permeability [4]: 23 ×10⁻⁶ cm/s

Cc1nccn1-c1ccc(NC(=O)c2cc(C(F)(F)F)nn2-c2ccc3onc(N)c3c2)c(-n2ccnc2C)c1
Ki [2]: 1.6 nM | Ki [3]: 800 nM

CS(=O)(=O)c1ccccc1-c1ccc(NC(=O)c2cc(C(F)(F)F)nn2-c2ccc3onc(N)c3c2)c(F)c1
Ki [1]: > 5200 nM | Ki [2]: 0.09 nM | Ki [18]: 3500 nM | bioavailability [19]: 2% | Ki [3]: 6300 nM | Ki [20]: > 15000 nM | Ki [15]: 16000 nM | Ki [11]: 28000 nM | Permeability [4]: < 0.1 ×10⁻⁶ cm/s | Ki [16]: 2300 nM

COc1cc(-n2ccnc2C)ccc1NC(=O)c1cc(C(F)(F)F)nn1-c1ccc2onc(N)c2c1
Ki [2]: 2.8 nM | Ki [3]: 200 nM

CCc1nccn1-c1ccc(NC(=O)c2cc(C(F)(F)F)nn2-c2ccc3onc(N)c3c2)c(F)c1
Ki [2]: 0.73 nM | concentration doubling aPTT [5]: 14.3 µM | Binding [17]: 95% | Permeability [4]: 3.32 ×10⁻⁶ cm/s

CNCc1nccn1-c1ccc(NC(=O)c2cc(C(F)(F)F)nn2-c2ccc3onc(N)c3c2)c(F)c1
Ki [2]: 0.17 nM | Vd [21]: 4.6 L/kg | clearance [22]: 18.3 mL/min/kg | concentration doubling aPTT [5]: 5.9 µM | Ki [23]: 0.17 nM | Ki [3]: 1700 nM | half-life [24]: 3.7 h | Binding [17]: 85.6% | Permeability [4]: 0.2 ×10⁻⁶ cm/s | bioavailability [25]: 27%

Cc1nccn1-c1ccc(NC(=O)c2cc(C(F)(F)F)nn2-c2ccc3onc(N)c3c2)c(C(N)=O)c1
Ki [2]: 7.7 nM | Ki [3]: > 21000 nM

NCc1nccn1-c1ccc(NC(=O)c2cc(C(F)(F)F)nn2-c2ccc3onc(N)c3c2)c(F)c1
Ki [2]: 3 nM | Ki [3]: 3500 nM
